Reference: ChEMBL document CHEMBL1681716, “Novel dihydrothieno[2,3-e]indazole derivatives as IκB kinase inhibitors” (Bioorg Med Chem Lett, 2011)

Key:
[1] = target: T1, Inhibitor of nuclear factor kappa-B kinase subunit beta (Homo sapiens, UniProt O14920); assay: Inhibition of human IKK-beta by substrate phosphorylation assay
T1 sequence (O14920 whole entry): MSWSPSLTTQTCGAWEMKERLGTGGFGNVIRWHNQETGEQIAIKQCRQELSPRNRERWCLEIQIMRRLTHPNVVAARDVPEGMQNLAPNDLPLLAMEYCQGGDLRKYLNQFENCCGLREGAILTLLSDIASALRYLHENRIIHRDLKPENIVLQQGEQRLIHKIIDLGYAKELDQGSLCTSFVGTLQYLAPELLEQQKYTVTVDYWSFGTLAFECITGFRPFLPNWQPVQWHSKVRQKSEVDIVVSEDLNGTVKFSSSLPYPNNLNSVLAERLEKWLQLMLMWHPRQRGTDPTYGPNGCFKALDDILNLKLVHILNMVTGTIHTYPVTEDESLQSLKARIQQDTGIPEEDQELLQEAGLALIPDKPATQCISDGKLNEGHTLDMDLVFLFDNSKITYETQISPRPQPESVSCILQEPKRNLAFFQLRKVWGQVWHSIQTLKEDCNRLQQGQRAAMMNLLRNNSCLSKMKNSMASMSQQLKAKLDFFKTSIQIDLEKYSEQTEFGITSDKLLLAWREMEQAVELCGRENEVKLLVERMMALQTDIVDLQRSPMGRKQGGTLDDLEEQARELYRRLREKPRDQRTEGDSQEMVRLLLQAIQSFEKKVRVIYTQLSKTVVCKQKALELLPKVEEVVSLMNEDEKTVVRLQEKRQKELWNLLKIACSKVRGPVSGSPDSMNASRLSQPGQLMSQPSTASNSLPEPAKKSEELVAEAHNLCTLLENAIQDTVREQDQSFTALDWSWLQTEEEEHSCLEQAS
In short: (§1)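 Human IKK-α or IKK-β was tested on a biotinylated 21-residue IκBα peptide captured on avidin-coated plates and blocked with 3% BSA. Enzyme in 25 mM Tris pH 7.4, 2 mM DTT and 0.01% Tween 20 was preincubated with compound (1% DMSO) for 10 min at 25 °C. An ATP/MgCl₂ solution started the reaction, which ran 60 min at 25 °C. Phospho-IκBα was detected with a mouse monoclonal antibody, then HRP anti-mouse IgG and TMB.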

THP-1 = assay: Antiinflammatory activity in human THP1 cells assessed as inhibition of LPS-induced TNF-alpha production after 6 hrs by ELISA; settings: THP-1, 6 h
[2] = target: T2, Inhibitor of nuclear factor kappa-B kinase subunit alpha (Homo sapiens, UniProt O15111); assay: Inhibition of human IKK-alpha by substrate phosphorylation assay; in short: as §1
T2 sequence (O15111 whole entry): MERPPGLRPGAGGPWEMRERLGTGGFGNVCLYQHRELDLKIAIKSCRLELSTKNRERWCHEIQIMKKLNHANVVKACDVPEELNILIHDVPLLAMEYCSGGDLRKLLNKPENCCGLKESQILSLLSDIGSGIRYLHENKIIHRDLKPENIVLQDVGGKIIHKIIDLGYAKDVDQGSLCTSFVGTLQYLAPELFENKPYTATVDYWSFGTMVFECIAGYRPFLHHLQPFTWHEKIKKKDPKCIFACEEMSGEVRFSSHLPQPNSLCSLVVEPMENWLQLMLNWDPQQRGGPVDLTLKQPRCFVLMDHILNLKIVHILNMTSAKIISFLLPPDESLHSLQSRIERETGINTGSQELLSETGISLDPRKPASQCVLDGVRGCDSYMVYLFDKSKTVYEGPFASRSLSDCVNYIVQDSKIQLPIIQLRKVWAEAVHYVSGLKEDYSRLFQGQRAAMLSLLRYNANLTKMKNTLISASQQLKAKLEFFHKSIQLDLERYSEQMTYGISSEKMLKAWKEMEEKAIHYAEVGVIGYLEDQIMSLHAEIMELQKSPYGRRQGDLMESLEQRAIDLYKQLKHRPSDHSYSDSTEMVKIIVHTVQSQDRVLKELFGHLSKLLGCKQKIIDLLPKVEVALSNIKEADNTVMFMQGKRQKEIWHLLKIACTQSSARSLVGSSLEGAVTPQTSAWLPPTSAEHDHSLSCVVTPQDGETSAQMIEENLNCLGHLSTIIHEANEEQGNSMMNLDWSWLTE

Mus musculus = assay: Antiinflammatory activity in po dosed DBA/2 mouse assessed as inhibition of LPS-stimulated plasma TNFalpha production pretreated 60 mins before LPS challenge measured after 90 mins by ELISA; type: functional, organism-based
In short: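 Female DBA/2 mice were given compound by oral gavage at 3 and 10 mg/kg. After 60 min, LPS in 0.2 mL saline was injected i.p. Plasma TNF-α was measured by ELISA 90 min after the LPS challenge.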

| SMILES | IC50 [1] | IC50 (THP-1) | IC50 [2] | inhibition (Mus musculus) |
| --- | --- | --- | --- | --- |
| NC(=O)Nc1sc2c(c1C(N)=O)CCc1nn(Cc3ccccn3)cc1-2 | 4.5 µM | > 30 µM | – | – |
| NC(=O)Nc1sc2c(c1C(N)=O)CCc1nn(Cc3ccncc3)cc1-2 | 2.3 µM | 9 µM | – | – |
| CCCCCCn1cc2c(n1)CCc1c-2sc(NC(N)=O)c1C(N)=O | 8.4 µM | – | – | – |
| CN(C)CCn1cc2c(n1)CCc1c-2sc(NC(N)=O)c1C(N)=O | 8.8 µM | – | – | – |
| NC(=O)Nc1sc2c(c1C(N)=O)CCc1nn(C3CCCN(Cc4cc(F)c(F)cc4F)C3)cc1-2 (stereo unspecified) | 3.1 µM | 0.3 µM | – | – |
| NC(=O)Nc1sc2c(c1C(N)=O)CCc1nn(C3CCN(Cc4ccccc4)C3)cc1-2 (racemic) | 3 µM | 1.7 µM | – | – |
| CCCn1cc2c(n1)CCc1c-2sc(NC(N)=O)c1C(N)=O | 2.9 µM | 5.2 µM | – | – |
| NC(=O)Nc1sc2c(c1C(N)=O)CCc1nn(C3CCCN(Cc4ccc(Cl)cc4)C3)cc1-2 (stereo unspecified) | 2.5 µM | 0.6 µM | > 100 µM | – |
| NC(=O)Nc1sc2c(c1C(N)=O)CCc1nn(C3CCCN(Cc4ccc(Cl)cc4F)C3)cc1-2 (stereo unspecified) | 0.5 µM | 4.4 µM | 41 µM | – |
| NC(=O)Nc1sc2c(c1C(N)=O)CCc1nn(C3CCCN(Cc4ccc(O)cc4F)C3)cc1-2 (stereo unspecified) | 0.9 µM | 0.7 µM | – | – |
| NC(=O)Nc1sc2c(c1C(N)=O)CCc1nn(Cc3ccc(F)cc3)cc1-2 | 0.9 µM | 2.5 µM | – | – |
| NC(=O)Nc1sc2c(c1C(N)=O)CCc1nn(Cc3cccnc3)cc1-2 | 4.8 µM | 24 µM | – | – |
| NC(=O)Nc1sc2c(c1C(N)=O)CCc1nn(C3CCCN(Cc4ccc(N)cc4F)C3)cc1-2 (stereo unspecified) | 0.5 µM | 0.5 µM | 9 µM | – |
| CN(CCn1cc2c(n1)CCc1c-2sc(NC(N)=O)c1C(N)=O)Cc1ccccc1 | 4.6 µM | 5.1 µM | – | – |
| CC(=O)Nc1ccc(CN2CCCC(n3cc4c(n3)CCc3c-4sc(NC(N)=O)c3C(N)=O)C2)c(F)c1 (stereo unspecified) | > 10 µM | – | – | – |
| COCCn1cc2c(n1)CCc1c-2sc(NC(N)=O)c1C(N)=O | 11 µM | – | – | – |
| NC(=O)Nc1sc2c(c1C(N)=O)CCc1c-2cnn1Cc1ccc(F)cc1 | 0.2 µM | 12 µM | – | – |
| NC(=O)Nc1sc2c(c1C(N)=O)CCc1nn(C3CCCCN(Cc4ccccc4)C3)cc1-2 (racemic) | > 10 µM | – | – | – |
| COc1ccc(CN2CCCC(n3cc4c(n3)CCc3c-4sc(NC(N)=O)c3C(N)=O)C2)c(F)c1 (stereo unspecified) | 1.9 µM | 3.8 µM | > 100 µM | – |
| CCCCn1cc2c(n1)CCc1c-2sc(NC(N)=O)c1C(N)=O | 2.7 µM | 4 µM | – | – |
| NC(=O)Nc1sc2c(c1C(N)=O)CCc1nn(Cc3ccccc3)cc1-2 | 4.2 µM | 5.6 µM | – | – |
| CCCn1ncc2c1CCc1c-2sc(NC(N)=O)c1C(N)=O | 2.2 µM | 42 µM | – | – |
| CC(C)n1cc2c(n1)CCc1c-2sc(NC(N)=O)c1C(N)=O | 2.3 µM | 4.6 µM | – | – |
| NC(=O)Nc1sc2c(c1C(N)=O)CCc1nn(C3CCCN(Cc4ccccc4)C3)cc1-2 (racemic) | 2.2 µM | 0.5 µM | > 100 µM | – |
| NC(=O)Nc1sc2c(c1C(N)=O)CCc1nn(C3CN(Cc4ccccc4)C3)cc1-2 | 7.1 µM | 2.5 µM | – | – |
| NC(=O)Nc1sc2c(c1C(N)=O)CCc1nn(C3CCCN(Cc4ccc(F)cc4F)C3)cc1-2 (stereo unspecified) | 1.7 µM | 0.8 µM | > 100 µM | Dose-dependent effect |
| NC(=O)Nc1sc2c(c1C(N)=O)CCc1nn(C3CCN(Cc4ccccc4)CC3)cc1-2 | 4.8 µM | 1.2 µM | – | – |
